This note sets out measurements from ChEMBL document CHEMBL1136581, “Synthesis of dopamine transporter selective 3-[2-(diarylmethoxyethylidene)]-8-alkylaryl-8-azabicyclo[3.2.1]octanes” (Bioorg Med Chem Lett, 2003).

Each structure is given as a SMILES string.

Chain of Sodium-dependent serotonin transporter (P31652 whole entry): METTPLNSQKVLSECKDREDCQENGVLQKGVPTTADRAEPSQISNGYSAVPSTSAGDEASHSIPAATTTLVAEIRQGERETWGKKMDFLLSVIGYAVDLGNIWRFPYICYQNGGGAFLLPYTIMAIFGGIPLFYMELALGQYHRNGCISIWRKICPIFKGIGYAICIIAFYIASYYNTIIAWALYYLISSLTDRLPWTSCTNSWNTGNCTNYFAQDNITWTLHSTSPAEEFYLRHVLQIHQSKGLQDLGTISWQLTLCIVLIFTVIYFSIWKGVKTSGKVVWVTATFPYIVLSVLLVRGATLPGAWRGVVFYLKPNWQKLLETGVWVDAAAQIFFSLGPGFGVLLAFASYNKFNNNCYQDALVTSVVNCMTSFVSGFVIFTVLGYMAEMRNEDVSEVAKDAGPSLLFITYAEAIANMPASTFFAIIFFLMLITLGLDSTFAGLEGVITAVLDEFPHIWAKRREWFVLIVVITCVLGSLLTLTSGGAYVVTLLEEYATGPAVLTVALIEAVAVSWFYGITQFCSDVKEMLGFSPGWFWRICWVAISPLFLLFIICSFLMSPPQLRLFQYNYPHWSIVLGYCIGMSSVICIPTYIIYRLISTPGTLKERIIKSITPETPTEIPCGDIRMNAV
Chain of Sodium-dependent dopamine transporter (P23977 whole entry): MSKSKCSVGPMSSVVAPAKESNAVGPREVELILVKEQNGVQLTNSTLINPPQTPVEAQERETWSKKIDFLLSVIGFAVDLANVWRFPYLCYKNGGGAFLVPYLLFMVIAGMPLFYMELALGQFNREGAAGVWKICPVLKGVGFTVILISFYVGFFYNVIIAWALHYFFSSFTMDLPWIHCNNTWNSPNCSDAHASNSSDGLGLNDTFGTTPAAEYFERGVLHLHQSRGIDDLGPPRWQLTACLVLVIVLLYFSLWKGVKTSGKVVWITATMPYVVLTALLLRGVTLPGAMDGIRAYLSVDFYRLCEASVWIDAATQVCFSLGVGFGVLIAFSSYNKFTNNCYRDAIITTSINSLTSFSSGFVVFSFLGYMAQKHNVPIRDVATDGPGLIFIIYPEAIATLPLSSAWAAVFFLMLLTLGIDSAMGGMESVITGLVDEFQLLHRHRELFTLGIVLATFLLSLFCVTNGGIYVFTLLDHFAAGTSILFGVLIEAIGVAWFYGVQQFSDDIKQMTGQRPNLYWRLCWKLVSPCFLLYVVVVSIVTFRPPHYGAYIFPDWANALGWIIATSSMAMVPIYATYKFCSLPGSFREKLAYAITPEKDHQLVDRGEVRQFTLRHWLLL

The target in one test is Sodium-dependent serotonin transporter (Rattus norvegicus, UniProt P31652). The test is described as follows: Binding affinity at serotonin transporter from rat caudate-putamen tissue by [3H]WIN-35428 displacement. It is filed as tissue-based. A digest of the protocol:
(§1)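 Compounds were tested as oxalate salts. Ki values are the mean ± SEM of three experiments, each run in triplicate.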
In general, Ki refers to a measure of affinity in units of concentration, obtained from inhibition or displacement. Higher therefore signals a looser hold on the target. Compound `Fc1ccc(C(OCCC2CC3CCC(C2)N3Cc2ccccc2)c2ccc(F)cc2)cc1` (configuration not stated) yielded a Ki of 1430 nM.
`Oc1ccc(CN2C3CCC2CC(CCOC(c2ccc(F)cc2)c2ccc(F)cc2)C3)cc1` (configuration not stated) yielded a Ki of 809 nM.
`C(COC(c1ccccc1)c1ccccc1)=C1CC2CCC(C1)N2Cc1ccccc1` registered a Ki of 5420 nM.
Still for that read-out and setting: the same measure for `Oc1cccc(CN2C3CCC2CC(CCOC(c2ccc(F)cc2)c2ccc(F)cc2)C3)c1` (configuration not stated): 651 nM; for `Clc1ccc(C(OCCC2CC3CCC(C2)N3CCCc2ccccc2)c2ccccc2)cc1` (configuration not stated): 374 nM.
Still for that read-out and setting: then `Clc1ccc(C(OCCC2CC3CCC(C2)N3Cc2ccccc2)c2ccccc2)cc1` (configuration not stated), with 1940 nM; and `Clc1ccc(C(OCCC2CC3CCC(C2)N3CCCc2ccccc2)c2ccc(Cl)cc2)cc1` (configuration not stated), with 177 nM; and `c1ccc(CCCN2[C@@H]3CC[C@H]2C[C@@H](CCOC(c2ccccc2)c2ccccc2)C3)cc1`, with 750 nM.
In turn, `CN1[C@@H]2CC[C@H]1C[C@@H](CCOC(c1ccccc1)c1ccccc1)C2` displayed a Ki of 14100 nM.
Consider `Fc1ccc(C(OCC[C@H]2C[C@H]3CC[C@@H](C2)N3CCCc2ccccc2)c2ccc(F)cc2)cc1`, for which the Ki was found to be 175 nM.
Still for that read-out and setting: then `Fc1ccc(C(OCC=C2CC3CCC(C2)N3CCCc2ccccc2)c2ccc(F)cc2)cc1`, with 562 nM; and `CN1C2CCC1CC(CCOC(c1ccccc1)c1ccc(Cl)cc1)C2` (configuration not stated), with 3430 nM; and `c1ccc(CN2C3CCC2CC(CCOC(c2ccccc2)c2ccccc2)C3)cc1` (configuration not stated), with 4780 nM.
The compound `Fc1ccc(C(OCC=C2CC3CCC(C2)N3Cc2ccccc2)c2ccc(F)cc2)cc1` had a Ki of 2220 nM.
In turn, `CN1C2CCC1CC(CCOC(c1ccc(Cl)cc1)c1ccc(Cl)cc1)C2` (configuration not stated) displayed a Ki of 1160 nM.
Regarding `CN1C2CCC1CC(CCOC(c1ccc(F)cc1)c1ccc(F)cc1)C2` (configuration not stated), the Ki was determined as 2470 nM.
Regarding `Clc1ccc(C(OCCC2CC3CCC(C2)N3Cc2ccccc2)c2ccc(Cl)cc2)cc1` (configuration not stated), affinity was put at a Ki of 822 nM.

A further test deals with Sodium-dependent dopamine transporter (Rattus norvegicus, UniProt P23977). The experiment in a line: Binding affinity at dopamine transporter from rat caudate-putamen tissue by [3H]WIN-35428 displacement. A digest of the protocol:
as §1
The compound `Fc1ccc(C(OCCC2CC3CCC(C2)N3Cc2ccccc2)c2ccc(F)cc2)cc1` (configuration not stated) gave a Ki of 5.7 nM.
Compound `Oc1ccc(CN2C3CCC2CC(CCOC(c2ccc(F)cc2)c2ccc(F)cc2)C3)cc1` (configuration not stated) displayed a Ki of 30 nM.
`C(COC(c1ccccc1)c1ccccc1)=C1CC2CCC(C1)N2Cc1ccccc1` came in with a Ki of 48 nM.
For the compound `Oc1cccc(CN2C3CCC2CC(CCOC(c2ccc(F)cc2)c2ccc(F)cc2)C3)c1` (configuration not stated), the inhibition constant Ki amounted to 20 nM.
On the same count and under the same terms, then `Clc1ccc(C(OCCC2CC3CCC(C2)N3CCCc2ccccc2)c2ccccc2)cc1` (configuration not stated), with 30 nM; and `Clc1ccc(C(OCCC2CC3CCC(C2)N3Cc2ccccc2)c2ccccc2)cc1` (configuration not stated), with 82 nM; and `Clc1ccc(C(OCCC2CC3CCC(C2)N3CCCc2ccccc2)c2ccc(Cl)cc2)cc1` (configuration not stated), with 50 nM.
`c1ccc(CCCN2[C@@H]3CC[C@H]2C[C@@H](CCOC(c2ccccc2)c2ccccc2)C3)cc1` displayed a Ki of 18 nM.
Compound `CN1[C@@H]2CC[C@H]1C[C@@H](CCOC(c1ccccc1)c1ccccc1)C2` had a Ki of 58 nM.
`Fc1ccc(C(OCC[C@H]2C[C@H]3CC[C@@H](C2)N3CCCc2ccccc2)c2ccc(F)cc2)cc1`: affinity was put at a Ki of 7.4 nM.
On to `Fc1ccc(C(OCC=C2CC3CCC(C2)N3CCCc2ccccc2)c2ccc(F)cc2)cc1`, for which the Ki was determined as 3.7 nM.
Still for that read-out and setting: the same measure for `CN1C2CCC1CC(CCOC(c1ccc(Cl)cc1)c1ccc(Cl)cc1)C2` (configuration not stated): 18 nM; for `CN1C2CCC1CC(CCOC(c1ccc(F)cc1)c1ccc(F)cc1)C2` (configuration not stated): 31 nM; for `Clc1ccc(C(OCCC2CC3CCC(C2)N3Cc2ccccc2)c2ccc(Cl)cc2)cc1` (configuration not stated): 91 nM.

For another test, the target named is Monoamine transporters; serotonin & dopamine (Rattus norvegicus) (UniProt P31652+P23977). The test is described as follows: Binding affinity towards serotonin transporter compared to dopamine transporter. It is filed as protein assay.
Chain of Monoamine transporters; serotonin & dopamine (Rattus norvegicus) (P23977 whole entry, looked up): as the sequence (P23977 whole entry) above
Chain of Monoamine transporters; serotonin & dopamine (Rattus norvegicus) (P31652 whole entry, looked up): as the sequence (P31652 whole entry) above
`Fc1ccc(C(OCCC2CC3CCC(C2)N3Cc2ccccc2)c2ccc(F)cc2)cc1` (configuration not stated): the Ratio was 251.
For `Oc1ccc(CN2C3CCC2CC(CCOC(c2ccc(F)cc2)c2ccc(F)cc2)C3)cc1` (configuration not stated), the Ratio stood at 27.
Consider `C(COC(c1ccccc1)c1ccccc1)=C1CC2CCC(C1)N2Cc1ccccc1`, for which the Ratio amounted to 113.
Regarding `Oc1cccc(CN2C3CCC2CC(CCOC(c2ccc(F)cc2)c2ccc(F)cc2)C3)c1` (configuration not stated), the Ratio was found to be 33.
Turning to `Clc1ccc(C(OCCC2CC3CCC(C2)N3CCCc2ccccc2)c2ccccc2)cc1` (configuration not stated), the Ratio was determined as 12.
Take `Clc1ccc(C(OCCC2CC3CCC(C2)N3Cc2ccccc2)c2ccccc2)cc1` (configuration not stated): the Ratio is 24.
For the compound `Clc1ccc(C(OCCC2CC3CCC(C2)N3CCCc2ccccc2)c2ccc(Cl)cc2)cc1` (configuration not stated), the Ratio worked out at 4.
Turning to `c1ccc(CCCN2[C@@H]3CC[C@H]2C[C@@H](CCOC(c2ccccc2)c2ccccc2)C3)cc1`, the Ratio stood at 42.
As for `CN1[C@@H]2CC[C@H]1C[C@@H](CCOC(c1ccccc1)c1ccccc1)C2`, the Ratio is 243.
As to `Fc1ccc(C(OCC=C2CC3CCC(C2)N3CCCc2ccccc2)c2ccc(F)cc2)cc1`, the Ratio turned out to be 152.
Consider `CN1C2CCC1CC(CCOC(c1ccccc1)c1ccc(Cl)cc1)C2` (configuration not stated), for which the Ratio was 71.
For `c1ccc(CN2C3CCC2CC(CCOC(c2ccccc2)c2ccccc2)C3)cc1` (configuration not stated), the Ratio came to 48.
Take `Fc1ccc(C(OCC=C2CC3CCC(C2)N3Cc2ccccc2)c2ccc(F)cc2)cc1`: the Ratio turned out to be 281.
Still for that read-out and setting: the same measure for `CN1C2CCC1CC(CCOC(c1ccc(Cl)cc1)c1ccc(Cl)cc1)C2` (configuration not stated): 64; for `CN1C2CCC1CC(CCOC(c1ccc(F)cc1)c1ccc(F)cc1)C2` (configuration not stated): 80; for `Clc1ccc(C(OCCC2CC3CCC(C2)N3Cc2ccccc2)c2ccc(Cl)cc2)cc1` (configuration not stated): 9.
